Source: PubChem BioAssay
Shown are actives, neighbours in structure and some others; about 1% of the full set was active somewhere.
Tn7 DDE FP: inhibitors of Tn7 peptide binding to fibrin DD(E), primary screen, biochemical, fluorescence polarization, human fibrin, Tn7 probe. FP displacement of FITC-Tn7 peptide from fibrin DD(E); 0% = median of compound wells per plate. 0.13% of 370,000 active. AID 720508, 2013. inhibition, % at 8.3 µM. Fibrinogen beta chain (Homo sapiens), P02675;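 active means inhibition above the mean of compounds falling within the control limits plus 3 SD of them, cut at about 14% in these data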;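 further: 0% = plate median of compound wells and 100% = 10 µM Aha-Tn7 peptide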
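assay system = human clot-derived fibrin DD(E) complex | quantity = Fibrin-DD(E) at 2 µM final | timing = 10 min preincubation, 3 h with tracer, room temperature | signal = fluorescence polarization | measure = percent inhibition | benchmarks = high control wells with 10 µM unlabelled Aha-Tn7 peptide (full inhibition) | replicates = singlicate testing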
PKA-R1A activ: activators of PKA-R1A holoenzyme, primary screen, biochemical, fluorescence polarization, Cy5-IP20, bovine R1A, mouse PKAc; 0.083% of 340,000 active; activation, % at 11.4 µM; PKA-R1A dissociation; scaled: DMSO 0%, 113 µM cGMP 100%; AID 504707, 2011;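 active means percent activation above the mean of all tested compounds plus 3 SD, cut at about 19% in these data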;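 further: higher means more PKAc released from R1A so a rise in polarization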
PKA-R2B act: activators of PKA-R2B holoenzyme, primary screen, biochemical, fluorescence polarization, Cy5-IP20, human; 0.079% of 340,000 active; cAMP-dependent protein kinase catalytic subunit beta (Homo sapiens) + cAMP-dependent …; activation, % at 11.4 µM; PKA-R2B holoenzyme dissociation; R2B truncated from residue 108, S112A mutant; 0% DMSO only, 100% 113 µM cGMP;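 active means activation above a cutoff set at the mean over all compounds plus 3 SD, cut at about 18% in these data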;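 further: higher means more holoenzyme dissociation and a rise in polarization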
Target sequence (P31323 whole entry, looked up, other chains not shown, the tested form may be a part): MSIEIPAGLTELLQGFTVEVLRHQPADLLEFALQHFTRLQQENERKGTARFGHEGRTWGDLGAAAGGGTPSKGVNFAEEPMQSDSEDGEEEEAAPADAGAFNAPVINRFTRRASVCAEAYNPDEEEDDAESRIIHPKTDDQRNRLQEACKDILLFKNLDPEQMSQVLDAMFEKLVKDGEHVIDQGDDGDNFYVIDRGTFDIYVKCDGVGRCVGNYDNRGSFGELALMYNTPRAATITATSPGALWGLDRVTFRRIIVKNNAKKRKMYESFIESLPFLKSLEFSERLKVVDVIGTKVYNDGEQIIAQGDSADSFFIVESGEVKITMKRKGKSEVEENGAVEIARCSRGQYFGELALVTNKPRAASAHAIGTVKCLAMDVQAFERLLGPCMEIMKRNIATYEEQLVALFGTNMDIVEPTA
DDE Tn6 FP inh: inhibitors of Tn6 peptide binding to fibrin DD(E), primary screen, biochemical, fluorescence polarization, human fibrin, Tn6 probe; Fibrin DD(E) TRITC-Tn6 fluorescence polarization displacement; inhibition, % at 8.3 µM; 0.21% of 370,000 active;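 active means inhibition above a per-campaign cutoff: mean of compounds within control limits plus 3 SD, cut at about 15% in these data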;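 further: 0% = median of all compound wells on the plate and 100% = blocking peptide control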
Neddyl block: inhibitors of cullin neddylation, primary screen, biochemical, TR-FRET, uHTS, NAE and Ubc12. NEDD8-conjugating enzyme Ubc12 (Homo sapiens) + NEDD8-activating enzyme E1 regulatory …. 0.58% of 360,000 active. inhibition, % at 25 µM; in the data active means inhibition above about 36%
Tn6 DDE ctr: counter-screen for inhibitors of Tn6 peptide binding to fibrin DD(E). shares compounds with DDE Tn6 FP inh. TRITC-Tn6 fluorescence polarization displacement; 0% = median of compound wells, not DMSO. inhibition, % at 8.3 µM. 2% of 680 active. AID 720621;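 active means inhibition above the mean of test compounds lying between the control limits plus 3 SD of those, cut at about 14% in these data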;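 further: 0% = median of compound wells and 100% = wells with Aha-Tn7 blocking peptide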
Tn6 DDE conf: inhibitors of Tn6 peptide binding to fibrin DD(E), confirmation, biochemical, fluorescence polarization, human fibrin, Tn6 probe; shares compounds with DDE Tn6 FP inh; FP displacement of TRITC-Tn6 peptide from DD(E); 0% = per-plate median of test wells; inhibition, % at 8.3 µM; 10% of 680 active;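 active means inhibition above the mean of compounds lying within the control limits plus 3 SD, cut at about 16% in these data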;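 further: 100% = high control wells holding a competing inhibitor peptide at 10 µM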
* = called active by the depositor.

Screening CCOC(=O)Cc1cc(-c2ccc(F)cc2)nc2ccc3ccccc3c12 returned Tn7 DDE FP 11, PKA-R1A activ -6, PKA-R2B act -12, DDE Tn6 FP inh 16*, Neddyl block -19, Tn6 DDE ctr -1 and Tn6 DDE conf -6.
For C[C@H]1CN(C(=O)OC(C)(C)C)CCN1c1ccc(Br)c(C#N)c1 the results were Tn7 DDE FP 10 and DDE Tn6 FP inh 10.
Screening Nn1c(SCC(=O)N2CCOCC2)nnc1-c1cc(-c2ccc(F)cc2)n[nH]1 returned Tn7 DDE FP 6, DDE Tn6 FP inh 16*, Tn6 DDE ctr -6 and Tn6 DDE conf -13.
COc1ccccc1NS(=O)(=O)c1cccc(NC(=O)Nc2cccc(Cl)c2)c1 was read as Tn7 DDE FP 5, PKA-R1A activ -4, PKA-R2B act -1, DDE Tn6 FP inh 43*, Neddyl block -3, Tn6 DDE ctr 9 and Tn6 DDE conf 17*.
Screening Cc1ccccc1-n1c(SCC(=O)N(C)C2CCS(=O)(=O)C2)nnc1-c1ccncc1 (stereo unspecified) returned Tn7 DDE FP 0, PKA-R1A activ 6, PKA-R2B act -3, DDE Tn6 FP inh 9 and Neddyl block 18.
Screening O=C(COC(=O)c1ccc(Sc2ncn[nH]2)c([N+](=O)[O-])c1)Nc1cccc(Cl)c1F returned Tn7 DDE FP 2, DDE Tn6 FP inh 16*, Tn6 DDE ctr 8 and Tn6 DDE conf 6.
COCc1cc(N2CCNC[C@H]2C)ccc1N1C[C@@H](C)O[C@@H](C)C1 was read as Tn7 DDE FP 1 and DDE Tn6 FP inh 7.
COC(=O)[C@]12C[C@H](CC(=O)NCc3ccc(OC)c(OC)c3)C(=O)N(CCC3=CCCCC3)C1=C[C@H](C(C)C)O[C@@H]2C1CC1 was read as Tn7 DDE FP 2 and DDE Tn6 FP inh 3.
Nc1ccc(C#Cc2ccc3oc4ccccc4c(=O)c3c2)cc1 was read as Tn7 DDE FP -6, PKA-R1A activ 3, PKA-R2B act -16, DDE Tn6 FP inh -6 and Neddyl block -94.
For Cc1cc(C)c2c(N)c(C(=O)c3ccccc3)oc2n1 the results were Tn7 DDE FP 3, PKA-R1A activ -3, PKA-R2B act -4, DDE Tn6 FP inh 2 and Neddyl block 8.
CC(=O)Nc1ccc2c(c1)C(C)(C)C(C)N2C (stereo unspecified) was read as Tn7 DDE FP -5, DDE Tn6 FP inh 22*, Tn6 DDE ctr 2 and Tn6 DDE conf 7.
COc1cc(C2Nc3ccccc3C(=O)N2c2ccccc2OC)ccc1O (stereo unspecified) was read as Tn7 DDE FP 6, PKA-R1A activ 4, PKA-R2B act -9 and DDE Tn6 FP inh 0.
NS(=O)(=O)c1ccc(N/N=C/c2cn(-c3ccccc3)nc2-c2cccs2)c([N+](=O)[O-])c1 was read as Tn7 DDE FP 5, PKA-R1A activ -8, PKA-R2B act -5, DDE Tn6 FP inh -1 and Neddyl block -21.
Screening Clc1ccc(-c2nnc(SCc3cccc4ccccc34)n2Cc2ccco2)cc1 returned Tn7 DDE FP -13 and DDE Tn6 FP inh -6.
O=C(NC1CCCCN(Cc2ccc(Cl)cc2)C1=O)c1ccc2ccccc2c1 (stereo unspecified) was read as Tn7 DDE FP -2 and DDE Tn6 FP inh 3.
`O=C(COc1ccccc1Cl)NC(=S)Nc1ccccc1N1CCCC1` gave Tn7 DDE FP 8, PKA-R1A activ -5, PKA-R2B act 6, DDE Tn6 FP inh 16*, Neddyl block 10, Tn6 DDE ctr 11 and Tn6 DDE conf 5.
Screening CCCc1nc2c(C)cc(Br)cn2c1Cc1ccccc1OC returned Tn7 DDE FP 3 and DDE Tn6 FP inh 6.
`CCN(CC)c1ccc2nc3ccc(N)cc3[n+](-c3ccccc3)c2c1` gave Tn7 DDE FP 2, PKA-R1A activ -40, PKA-R2B act -48, DDE Tn6 FP inh active, Neddyl block -157, Tn6 DDE ctr -1 and Tn6 DDE conf 93*.
`Cc1cc2cc(CNC(=O)Nc3ccc(Cl)c(Cl)c3)ccc2n1C` gave Tn7 DDE FP -12, PKA-R1A activ 4, PKA-R2B act 6, DDE Tn6 FP inh 96*, Neddyl block -186, Tn6 DDE ctr 0 and Tn6 DDE conf 35*.
`CCOCCCNc1c2c(nc3cc(-c4ccc(F)cc4)nn13)CCC2` gave Tn7 DDE FP -4, PKA-R1A activ -1, PKA-R2B act 17, DDE Tn6 FP inh -3 and Neddyl block 5.
Screening Fc1ccccc1-c1nnc2c3ccccc3nc(N3CCOCC3)n12 returned Tn7 DDE FP 3, PKA-R1A activ -6, PKA-R2B act 0, DDE Tn6 FP inh 15*, Neddyl block 8, Tn6 DDE ctr -2 and Tn6 DDE conf -1.
For CC1CCCN(CCCNC(=O)c2ccc3c(c2)N(Cc2cccc(Cl)c2)C(=O)c2ccccc2S3=O)C1 (stereo unspecified) the results were Tn7 DDE FP 5, PKA-R1A activ -1, PKA-R2B act -6, DDE Tn6 FP inh 16*, Neddyl block 2, Tn6 DDE ctr -2 and Tn6 DDE conf -5.
Screening COc1ccc(-n2c(SCC(=O)Nc3ccc(Oc4ccccc4)cc3)nnc2-c2ccco2)cc1 returned Tn7 DDE FP 6 and DDE Tn6 FP inh 3.
N#C/C(=C\c1cccnc1)C(=O)Nc1ccc(O)cc1F was read as Tn7 DDE FP 0, PKA-R1A activ 5, PKA-R2B act -7, DDE Tn6 FP inh 49*, Neddyl block -3, Tn6 DDE ctr -2 and Tn6 DDE conf -1.
CCCCC(=Nc1ccc(N)cc1)C1=C(O)C(C(=O)OC)C(C)(C)CC1=O (stereo unspecified) was read as Tn7 DDE FP 4, PKA-R1A activ 1, PKA-R2B act -16, DDE Tn6 FP inh 121*, Neddyl block -30, Tn6 DDE ctr -4 and Tn6 DDE conf 9.
